Hits are enriched below; roughly 1.4% of the tested compounds scored in any of these assays.
CHT inh = inhibitors of human choline transporter CHT; AID 488975; CHT-expressing cells, membrane potential dye, choline response; hits give low values; B-score at 10 µM; actives 0.86% (n = 310,000);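 active = B-score over 3 SD under the library average, and starting fluorescence ratio not unusually high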;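 note: choline stimulus applied at its EC90 after an EC20 pre-addition; B-score computed on integrated fluorescence ratio after choline addition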
TNAP inh hiacc = blocks human TNAP under high phosphate acceptor concentration | actives 0.03% (n = 200,000) | P05186 | inhibition, % at 20 µM | purified TNAP, CDP-star luminescence, 1 M DEA;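 active = over 50% inhibition of tissue-nonspecific alkaline phosphatase at 20 µM in the single-dose screen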
Target sequence (P05186 whole entry, looked up): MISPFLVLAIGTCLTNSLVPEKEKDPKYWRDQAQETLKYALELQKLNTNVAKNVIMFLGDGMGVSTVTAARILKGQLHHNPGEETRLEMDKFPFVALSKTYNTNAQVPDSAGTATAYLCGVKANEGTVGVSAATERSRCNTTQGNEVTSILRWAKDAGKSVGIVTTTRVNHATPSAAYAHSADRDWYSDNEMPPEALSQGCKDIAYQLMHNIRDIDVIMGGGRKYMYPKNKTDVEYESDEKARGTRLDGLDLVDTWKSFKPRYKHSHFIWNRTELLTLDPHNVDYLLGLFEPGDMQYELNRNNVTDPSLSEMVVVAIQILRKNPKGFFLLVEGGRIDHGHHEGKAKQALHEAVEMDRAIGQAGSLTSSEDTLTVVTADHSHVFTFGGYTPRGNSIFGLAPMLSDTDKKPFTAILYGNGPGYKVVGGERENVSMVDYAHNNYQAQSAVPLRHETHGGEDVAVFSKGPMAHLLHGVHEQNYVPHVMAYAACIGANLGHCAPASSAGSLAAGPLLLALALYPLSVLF
ABCB6 inh MLPCN = human ABCB6 transporter inhibition; actives 0.19% (n = 360,000); AID 602162; K562-ABCB6 porphyrin accumulation, flow cytometry, 1 h; hits give low values; Q9NP58; fluorescence ratio to DMSO, % at 10 µM;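 active = fluorescence ratio to DMSO below 75%, the collection mean minus 3 SD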;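 note: signal is porphyrin accumulated inside mitochondria; lower ratio means ABCB6 inhibition with less porphyrin fluorescence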
TNAP inh no acc = blocks human TNAP activity with no phosphate acceptor present; purified TNAP, CDP-star luminescence, 30 min; inhibition, % at 20 µM; actives 0.26% (n = 200,000);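 active = tissue-nonspecific alkaline phosphatase inhibition above about 50% at 20 µM in the single-dose screen, limit read from the data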
CHT PAM = allosterically activates the human high affinity choline transporter; Q9GZV3; CHT-expressing cells, membrane potential dye, choline EC20; hits give high values; LV-AA mutant CHT in HEK293 cells; B-score at 10 µM; actives 0.49% (n = 310,000);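 active = initial fluorescence not abnormally high and integrated response B-score, plate-corrected, over 3 SD above library mean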
TNAP act hiacc = increases human TNAP activity under high phosphate acceptor concentration. purified TNAP, CDP-star luminescence, 1 M DEA, 30 min; hits give high values; 0 = EDTA background, 1 = DMSO-only activity. activation factor at 20 µM. 200,000 tested, under 10 active. AID 1136;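 active = activation factor at least 2 at 20 µM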
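system = human TNAP | amount = enzyme diluted 1/800 final | reagent = 100 µM CDP-star substrate | signal = luminescent substrate turnover signal | dosing = one dose, 20 µM | benchmarks = EDTA negative control, DMSO positive control | measure = activation factor | timing = 30 min reaction, room temperature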
CHT inh conf = human CHT inhibition, confirmatory screen; AID 493221; shares compounds with CHT inh; actives 70% (n = 2,400); CHT activity remaining % of control (hits give low values), % at 10 µM; CHT-expressing cells, choline membrane potential dye; LV-to-AA substituted CHT, HEK293 cells;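 active = choline transporter activity left, mean of duplicates at 10 µM, below buffer-only control mean minus 3 SD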;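 note: depolarization triggered by choline at its EC90 following an EC20 pre-addition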
HEK293 MPD ctr = activity in parental HEK293 cells lacking CHT; membrane potential ratio readout (active if shifted either direction beyond buffer ±3SD; no single direction) at 10 µM; shares compounds with CHT inh; membrane potential dye, choline response; active = decrease or increase beyond buffer ±3SD; actives 4% (n = 2,400);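 note: parental cells lack the transporter so any hit is non-specific; ratio is peak minus trough fluorescence over baseline after EC90 choline challenge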
Of the large screens only hits and unclear results are named; the others gave an inactive call (follow-up assays come after a bar, where shown).

O=c1[nH]c2cc3ccccc3cc2nc1-c1nnnn1C1CCCC1	none (no result: CHT inh, TNAP inh hiacc, TNAP inh no acc, CHT PAM, TNAP act hiacc)
Nc1c(CO)nnn1-c1ccccc1	none
Nc1cc(=O)[nH]c(SCC(=O)N2CCC(Cc3ccccc3)CC2)n1	none (no result: CHT inh, TNAP inh hiacc, TNAP inh no acc, CHT PAM, TNAP act hiacc)
COc1ccc(S(=O)(=O)N2CCC(C(=O)N3CCCCC3)CC2)cc1Cl	none
COC(=O)C(CC(=O)c1ccccc1)CC(=O)c1ccccc1	CHT inh -5 (no result: TNAP inh hiacc, TNAP inh no acc, TNAP act hiacc) | CHT inh conf inactive | HEK293 MPD ctr inactive
CCCN1CCc2c(sc(NC(=O)c3ccc(S(=O)(=O)N4CCN(C(=O)OCC)CC4)cc3)c2C(N)=O)C1	none (no result: TNAP inh hiacc, TNAP inh no acc, TNAP act hiacc)
CN1CCN(C(=O)CSc2nc(-c3cccs3)cc(-c3cccs3)c2C#N)CC1	none
Nc1ncnc2c1ncn2[C@@H]1O[C@H](CO)[C@@H](O)[C@H]1O	CHT inh -6 | CHT inh conf 30% | HEK293 MPD ctr inactive
Cc1cc(=O)[nH]c(SCCOc2ccc(OC(C)C)cc2)n1	CHT inh -4.95 | CHT inh conf inactive | HEK293 MPD ctr inactive
CCOC(=O)C1(CC2CCCCO2)CCN(Cc2c(C)cc(C)cc2-n2cccn2)CC1 (configuration not stated)	none
O=C(CCCCCN1C(=O)c2cccc3cccc(c23)C1=O)N1CCOCC1	none
Cc1sc2nc(CN3CCCC3)nc(N3CCN(S(=O)(=O)c4cccc(F)c4)CC3)c2c1C	none (no result: CHT inh, TNAP inh hiacc, TNAP inh no acc, CHT PAM, TNAP act hiacc)
NS(=O)(=O)c1cccc(NC(=O)CSc2nnc(C3CC3)n2Cc2ccccc2)c1	CHT inh -5.93 (no result: TNAP inh hiacc, TNAP inh no acc, TNAP act hiacc) | CHT inh conf inactive | HEK293 MPD ctr inactive
Cc1ccc(NC(=O)COC(=O)C2CSC3(C)CCC(=O)N23)cc1S(=O)(=O)N1CCOCC1 (configuration not stated)	CHT inh -7.31 | CHT inh conf inactive | HEK293 MPD ctr inactive
Cc1ccc(NC(=O)C2CSC3(C)CCC(=O)N23)cc1S(=O)(=O)N1CCOCC1 (configuration not stated)	none (no result: CHT inh, TNAP inh hiacc, TNAP inh no acc, CHT PAM, TNAP act hiacc)
Cc1cccc(C)c1NC(=O)C1CCCN1C(=O)NCc1ccccc1 (configuration not stated)	none (no result: TNAP inh hiacc, TNAP inh no acc, TNAP act hiacc)
COc1ccc(C(C(=O)NC2CCCCC2)N(CC2CCCO2)C(=O)C2COc3ccccc3O2)cc1OC (configuration not stated)	CHT inh -5.9 | CHT inh conf inactive | HEK293 MPD ctr inactive
COc1ccc(C(=O)C2CCCN(C(=O)c3noc4c3CCCC4)C2)cc1F (configuration not stated)	none | CHT inh conf 47.2% | HEK293 MPD ctr inactive
Cc1cccc(C(=O)NC(=S)NNC(=O)Cc2ccccc2)c1	CHT inh -6.7 | CHT inh conf 52% | HEK293 MPD ctr inactive
COc1cc(NC(=O)CN2C(=O)CSc3ccc(S(=O)(=O)N4CCCC4)cc32)cc(OC)c1	none (no result: TNAP inh hiacc, TNAP inh no acc, TNAP act hiacc)
Cn1cc(C(=O)N2CCc3ccccc3C2)c(=O)c2cc(S(=O)(=O)N3CCOCC3)ccc21	CHT inh -6 | CHT inh conf inactive | HEK293 MPD ctr inactive
Cc1cc(C(=O)Cn2ncc(Cl)c(Cl)c2=O)c(C)n1CC(F)(F)F	CHT inh -5.61 | CHT inh conf 44.5% | HEK293 MPD ctr inactive
CC1CC(C)(C)N(C(=O)CN2C(=O)c3ccccc3C2=O)c2ccccc21 (configuration not stated)	CHT inh -16.1 | CHT inh conf 62.4% | HEK293 MPD ctr inactive
COc1ccc(Nc2nc3ccccc3n2C)cc1	CHT inh -6.49 (no result: TNAP inh hiacc, TNAP inh no acc, TNAP act hiacc) | CHT inh conf 52.8% | HEK293 MPD ctr inactive
Cc1ccc(S(=O)(=O)Oc2cccc(/C=N/n3cnnc3)c2)cc1	CHT inh -10 | CHT inh conf 56% | HEK293 MPD ctr inactive

Assay outcomes (PubChem BioAssay)
